Results taken from PMC8594913 (Nature cancer, 2021).

Experiments:
[1] = system: MV4–11 human systemic AML model; experiment: Disseminated MV4–11 AML model, survival; type: in vivo, mouse; settings: 30 d of dosing
MV4–11 cells [2] = experiment: Global DNA methylation; type: cell-based, human; settings: MV4–11, day 4
In short: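 MV4–11 cells plated in 10-cm dishes 24 h before treatment with 0.1% DMSO or compound (8-point, threefold serial dilution). Global 5-methylcytosine was measured, and treated values were normalized to vehicle control.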

MV4–11 cells [3] = experiment: Cell growth–death assay, MV4–11; type: cell-based, human
[4] = system: 51 hematologic cancer cell lines; experiment: 6-d proliferation, panel of 51 hematologic cancer cell lines; type: cell-based, human
In short: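 6-d proliferation run by Horizon Discovery on its 2D OncoSignature panel. Compound given as a 10-point, threefold serial dilution, in triplicate. Growth-death index (GDI) runs from −100 (complete cell death) to 100 (no inhibition). Growth IC50 (gIC50) and GDI are reported per line.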

MV4–11 xenograft = experiment: Subcutaneous MV4–11 xenograft; type: in vivo, mouse
[5] = system: AML cells (MV4–11, GDM-1, SKM-1); experiment: Western blotting; type: cell-based, human
In short: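 Cells plated in 15-cm dishes 24 h before treatment with 0.1% DMSO or compound (6-point, fivefold serial dilution); GDM-1 cells were treated 2 d at 3.2–10,000 nM. Blots probed with IRDye secondary antibodies and imaged on a LI-COR Odyssey. Total H2AX (and vinculin for GDM-1) served as loading controls.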

[6] = Peripheral blood cell counts, SKM-1 study; type: in vivo, mouse
In short: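 SKM-1 xenograft mice. Compound given s.c. twice daily in 10% captisol (pH 4.5–5); reference agent i.p. three times weekly; both at 10 ml kg⁻¹. Blood counts taken at end of dosing (day 28) and after 27 d recovery (day 55), n = 5 per group. One-way ANOVA with Dunnett's test, adjusted P; log₁₀-transformed where variances were unequal.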

SKM-1 xenograft = experiment: Subcutaneous SKM-1 xenograft; type: in vivo, mouse
Gla1 = Gla1 counter screen; type: biochemical; settings: read-out: Gla1 IC50; n = 40
[7] = system: hemi-methylated hairpin oligonucleotide; experiment: DNA binding assay
In short: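 Differential scanning fluorimetry on hemi-methylated hairpin oligonucleotide (200 nM) with 100 μM compound or DMSO. Ramp 25–95 °C at 1 °C min⁻¹, fluorescence read after each step. n = 2 biologically independent experiments, two technical replicates each.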

[8] = Compound stability in media without or with cells; type: physicochemical; settings: 1,000 nM, media without or with MV4–11 cells, 37 °C
In short: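 MV4–11 cells, or media alone, plated 24 h before adding compound (100 or 1000 nM) and incubated at 37 °C. Remaining compound was quantified by LC-MS/MS.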

DNMT1 [9] = target: T1, DNMT1 (Homo sapiens, UniProt P26358); experiment: Reversibility by rapid dilution; type: biochemical; settings: 100-fold rapid dilution
T1 sequence (P26358 whole entry): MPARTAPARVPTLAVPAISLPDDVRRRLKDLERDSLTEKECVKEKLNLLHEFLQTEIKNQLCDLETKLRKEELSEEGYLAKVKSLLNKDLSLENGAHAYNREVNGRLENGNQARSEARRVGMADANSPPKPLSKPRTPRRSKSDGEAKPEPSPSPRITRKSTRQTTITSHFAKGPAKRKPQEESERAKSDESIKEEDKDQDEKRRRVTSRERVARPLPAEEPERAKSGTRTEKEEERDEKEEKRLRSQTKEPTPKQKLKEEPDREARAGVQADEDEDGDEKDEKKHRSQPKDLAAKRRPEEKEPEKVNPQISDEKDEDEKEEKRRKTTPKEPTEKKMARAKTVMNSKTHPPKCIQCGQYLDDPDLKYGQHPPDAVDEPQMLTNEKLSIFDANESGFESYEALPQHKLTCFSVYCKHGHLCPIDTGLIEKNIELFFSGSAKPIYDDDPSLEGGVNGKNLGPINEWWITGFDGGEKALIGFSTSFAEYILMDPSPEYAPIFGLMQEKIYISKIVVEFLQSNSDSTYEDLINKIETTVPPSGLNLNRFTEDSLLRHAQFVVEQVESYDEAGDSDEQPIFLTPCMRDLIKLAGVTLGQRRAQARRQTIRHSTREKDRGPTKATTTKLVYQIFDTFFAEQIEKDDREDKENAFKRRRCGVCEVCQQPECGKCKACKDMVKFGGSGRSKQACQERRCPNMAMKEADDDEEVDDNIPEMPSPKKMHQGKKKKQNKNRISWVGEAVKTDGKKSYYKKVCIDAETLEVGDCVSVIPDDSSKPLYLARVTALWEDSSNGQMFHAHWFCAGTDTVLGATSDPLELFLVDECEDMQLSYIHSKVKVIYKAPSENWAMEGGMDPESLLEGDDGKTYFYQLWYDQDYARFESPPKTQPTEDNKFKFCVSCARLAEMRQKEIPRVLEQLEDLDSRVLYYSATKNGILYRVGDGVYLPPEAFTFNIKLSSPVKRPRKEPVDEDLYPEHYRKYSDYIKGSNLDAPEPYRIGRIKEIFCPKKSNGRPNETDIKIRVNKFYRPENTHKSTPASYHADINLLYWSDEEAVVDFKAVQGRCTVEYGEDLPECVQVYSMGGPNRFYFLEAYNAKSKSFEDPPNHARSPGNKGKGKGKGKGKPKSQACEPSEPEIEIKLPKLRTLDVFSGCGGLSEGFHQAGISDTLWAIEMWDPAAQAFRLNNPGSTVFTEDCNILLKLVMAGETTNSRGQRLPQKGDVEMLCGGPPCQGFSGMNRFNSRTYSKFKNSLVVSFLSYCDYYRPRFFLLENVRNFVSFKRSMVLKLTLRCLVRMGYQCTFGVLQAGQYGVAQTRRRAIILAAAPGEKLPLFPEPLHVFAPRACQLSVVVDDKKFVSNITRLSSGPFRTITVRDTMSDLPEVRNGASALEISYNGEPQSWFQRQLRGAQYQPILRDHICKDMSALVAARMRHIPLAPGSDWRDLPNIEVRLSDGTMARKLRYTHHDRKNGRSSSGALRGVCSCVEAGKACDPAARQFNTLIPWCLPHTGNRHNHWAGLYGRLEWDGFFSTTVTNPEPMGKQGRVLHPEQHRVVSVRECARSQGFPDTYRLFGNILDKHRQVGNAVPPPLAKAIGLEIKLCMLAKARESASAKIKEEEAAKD
In short: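 DNMT1 preincubated 20 min with compound, then the complex was diluted 100-fold by adding substrates. Activity recovery was followed over 70 min by quenching at time points after dilution. Data were fit to a fixed steady-state velocity equation.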

SKM-1 tumors = experiment: Pharmacodynamics in SKM-1 tumors; type: in vivo, mouse; settings: SKM-1, 45 mg kg^−1, 8 d of dosing
In short: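 SKM-1 subcutaneous xenografts in NOD-scid mice, 3 per group (24 total). Compound given s.c. twice daily in 10% captisol (pH 4.5–5) at 10 ml kg⁻¹. Tumors and blood collected 6 h after the last dose on day 8.5. Tumors assayed for global 5-methylcytosine; blood drug levels by HPLC–MS/MS after acetonitrile precipitation.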

[10] = mouse, in vivo, sc
Murine DNMT1 (731–1602) = Murine DNMT1 (731–1602) (Mus musculus, UniProt P13864); experiment: Investigation of covalent adduct; type: binding; settings: 25 μM, 20 h, hemi-methylated DNA
Chain of Murine DNMT1 (731–1602) (P13864 731-1602): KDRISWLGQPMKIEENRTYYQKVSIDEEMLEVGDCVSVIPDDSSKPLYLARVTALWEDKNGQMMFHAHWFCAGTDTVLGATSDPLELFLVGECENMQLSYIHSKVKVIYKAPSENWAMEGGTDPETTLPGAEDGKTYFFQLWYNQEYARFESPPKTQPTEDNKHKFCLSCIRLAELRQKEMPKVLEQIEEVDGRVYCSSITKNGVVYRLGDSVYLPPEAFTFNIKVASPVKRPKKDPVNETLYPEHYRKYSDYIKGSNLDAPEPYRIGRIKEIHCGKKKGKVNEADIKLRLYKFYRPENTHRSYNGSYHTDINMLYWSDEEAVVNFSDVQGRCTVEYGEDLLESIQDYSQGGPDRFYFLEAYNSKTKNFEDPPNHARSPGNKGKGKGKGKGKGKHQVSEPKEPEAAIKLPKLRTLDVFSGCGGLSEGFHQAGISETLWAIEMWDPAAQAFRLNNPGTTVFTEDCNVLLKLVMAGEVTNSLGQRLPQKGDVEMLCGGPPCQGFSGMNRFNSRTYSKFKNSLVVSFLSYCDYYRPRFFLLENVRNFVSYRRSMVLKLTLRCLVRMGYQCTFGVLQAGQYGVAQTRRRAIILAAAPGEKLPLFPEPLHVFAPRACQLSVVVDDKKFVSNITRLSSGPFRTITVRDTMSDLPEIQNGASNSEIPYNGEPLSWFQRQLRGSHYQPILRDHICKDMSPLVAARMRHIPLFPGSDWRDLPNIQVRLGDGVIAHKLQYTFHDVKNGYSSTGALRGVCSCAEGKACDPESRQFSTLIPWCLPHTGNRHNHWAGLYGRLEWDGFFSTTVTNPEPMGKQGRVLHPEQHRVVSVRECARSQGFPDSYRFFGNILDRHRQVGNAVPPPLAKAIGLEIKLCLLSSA
In short: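 Murine DNMT1 (731–1602, 5.6 μM) incubated 20 h with 14-mer hemi-methylated DNA duplex (25 μM), with or without compound (25 μM). Buffer: 20 mM Tris pH 7.5, 50 mM NaCl, 5 mM DTT, 20% glycerol, 2.5% DMSO. Aliquots diluted fivefold in 0.05% TFA/0.1% formic acid; 20 pmol protein analysed by intact-mass TOF LC–MS for adducts.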

DNMT1 in HepG2 cells = DNMT1 in HepG2 cells (Homo sapiens, UniProt P26358); experiment: Cellular thermal shift assay; type: cell-based; settings: HepG2, 90 min
Chain of DNMT1 in HepG2 cells (P26358 whole entry): as the sequence (P26358 whole entry) above

Mouse pharmacokinetics = type: in vivo; settings: mice
In short: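 Naive mice, 3 per group, each given a single dose: 2 mg kg⁻¹ i.v. (male CD-1), 2 mg kg⁻¹ s.c. (male C57/BL6) or 30 mg kg⁻¹ s.c. (female Nu/Nu). Composite blood samples were taken over 24 h and measured by HPLC–MS/MS. Parameters came from noncompartmental analysis of mean blood concentration–time profiles; AUC by linear trapezoidal rule.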

H1507Y mutant DNMT1 = experiment: Radioactive SPA, H1507Y DNMT1; type: biochemical, human
[11] = target: other methyltransferases (n = 34); experiment: Methyltransferase selectivity panel; type: biochemical; settings: read-out: IC50 values, methyltransferase panel
In short: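 Methyltransferase panel run at Reaction Biology with HotSpot technology in IC50 format (10-point, threefold serial dilution).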

kinases (n = 369) = experiment: Kinase selectivity panel; type: biochemical; settings: read-out: IC50 values, kinase panel, panel tested at 10 μM
In short: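 Kinase panel run at Reaction Biology with HotSpot technology, compound at a single concentration of 10 μM. PIM1, PKD2/PRKD2 and DYRK2 were run in IC50 format (10-point, threefold serial dilution).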

DNMT1 [12] = target: T1, DNMT1; experiment: Radioactive SPA, DNMT1, 40-mer hemi-methylated DNA; type: biochemical; settings: read-out: DNMT1 IC50
[13] = system: bacterial M.SssI CpG DNMT; settings: cited from earlier work
DNMT1 [14] = settings: cited from earlier work
DNMT3A = settings: cited from earlier work
DNMT1 (729-1600) = DNMT1 (729-1600) (human, UniProt P26358 729-1600); experiment: X-ray crystallography
Chain of DNMT1 (729-1600) (P26358 729-1600): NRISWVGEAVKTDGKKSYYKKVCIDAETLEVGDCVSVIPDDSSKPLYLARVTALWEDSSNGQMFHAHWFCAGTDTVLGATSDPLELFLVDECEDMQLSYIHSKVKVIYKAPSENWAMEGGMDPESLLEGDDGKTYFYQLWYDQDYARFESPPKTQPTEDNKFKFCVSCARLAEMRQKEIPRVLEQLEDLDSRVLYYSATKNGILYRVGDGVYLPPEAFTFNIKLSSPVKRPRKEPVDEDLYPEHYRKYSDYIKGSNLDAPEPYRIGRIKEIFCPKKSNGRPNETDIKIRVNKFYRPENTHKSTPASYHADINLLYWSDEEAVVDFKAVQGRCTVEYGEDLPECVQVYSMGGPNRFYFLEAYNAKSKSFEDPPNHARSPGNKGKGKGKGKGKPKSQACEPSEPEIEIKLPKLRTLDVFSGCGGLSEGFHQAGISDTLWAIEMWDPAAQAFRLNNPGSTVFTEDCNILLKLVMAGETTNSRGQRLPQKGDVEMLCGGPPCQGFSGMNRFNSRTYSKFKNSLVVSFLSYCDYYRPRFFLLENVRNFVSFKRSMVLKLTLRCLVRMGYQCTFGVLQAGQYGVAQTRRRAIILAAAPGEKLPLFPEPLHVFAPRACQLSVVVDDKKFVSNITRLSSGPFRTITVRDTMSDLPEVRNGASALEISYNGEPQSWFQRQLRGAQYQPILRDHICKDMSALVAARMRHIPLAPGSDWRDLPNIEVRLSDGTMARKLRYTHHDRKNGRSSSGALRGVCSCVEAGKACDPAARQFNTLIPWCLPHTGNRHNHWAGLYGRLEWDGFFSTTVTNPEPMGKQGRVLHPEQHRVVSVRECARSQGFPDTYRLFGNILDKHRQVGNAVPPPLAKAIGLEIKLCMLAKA

## Nc1ncn([C@H]2C[C@H](O)[C@@H](CO)O2)c(=O)n1 [DAC, decitabine, reference compound]
[1]
  survival benefit over vehicle: 13 days
MV4–11 cells [2]
  concentration above which DNA hypomethylation and gene activation diminish: above 350 nM
MV4–11 cells [3]; MV4–11
  onset of cell death (negative GDI): 2 days
[4]; day 6
  cell lines with negative growth–death index (GDI): 80%
MV4–11 xenograft; MV4–11, intraperitoneal three times weekly, not statistically significant
  tumor growth inhibition relative to vehicle: 57%
[5]
  lowest dose with accumulation of γH2AX (DNA damage): 16 nM
[6]; day 28, DAC intraperitoneal three times weekly
  neutrophils, red blood cells, platelets: statistically significant decreases
SKM-1 xenograft; SKM-1, intraperitoneal three times weekly, not statistically significant
  tumor growth inhibition relative to vehicle: 18%

## CCc1c(C#N)c(SC(C(N)=O)c2ccccc2)nc(N(C)C)c1C#N (stereo not drawn) [GSK3484862]
Gla1
  IC50: > 50000 nM
[7]; 100 μM compound
  nonspecific DNA binding: did not bind DNA nonspecifically
[7]; with DMSO or 100 μM compound
  Tm of hemi-methylated hairpin oligonucleotide: 77.5 °C
[8]
  chemical stability: chemically stable
DNMT1 [9]
  reversibility of DNMT1 inhibition: rapidly reversible inhibition

## CCc1c(C#N)c(SC(C(N)=O)c2ccccc2)nc(N2CCC(N)CC2)c1C#N (stereo not drawn) [GSK3685032]
SKM-1 tumors
  maximal loss of DNA methylation in tumors: 46%
[1]
  mice surviving nearly 7 weeks after dosing ended: 50%
  survival benefit over vehicle: > 43 days
[10]
  well tolerated dose: at least 45 mg kg^−1
MV4–11 cells [2]
  additional loss of global DNA methylation versus DAC: 13%
  maximal response, loss of global DNA methylation: 83%
Murine DNMT1 (731–1602)
  covalent binding to DNMT1: noncovalent
MV4–11 cells [3]; AML lines, 6 d time course
  onset of growth inhibition: ≥ 3 days
[4]; read-out: median growth IC50 (gIC50), day 6, median of panel
  IC50: 640 nM
MV4–11 xenograft; MV4–11, subcutaneous twice daily
  dose giving clear tumor regression: ≥ 30 mg/kg
MV4–11 xenograft; MV4–11, ≥30 mg kg^−1, 4-week observation after dosing
  animals maintaining tumor volumes ≤200 mm^3 while off drug: ≥ 60%
[5]
  effects on DNMT3A, DNMT3B or γH2AX: no immediate effects
DNMT1 in HepG2 cells
  cellular target engagement (DNMT1 thermal stabilization): stabilization of DNMT1
Mouse pharmacokinetics
  blood half-life: > 1.8 h
  clearance: low clearance
  volume of distribution: moderate volume of distribution
H1507Y mutant DNMT1
  reduction in inhibition of H1507Y mutant versus wild-type DNMT1: > 350 fold
[11]
  IC50: > 10000 nM
[6]; day 28, 1 or 5 mg kg^−1
  neutrophils, red blood cells, platelets: no statistically significant changes
Kinases (n = 369)
  IC50: > 10000 nM
SKM-1 xenograft; SKM-1, subcutaneous twice daily
  dose giving clear tumor regression: ≥ 30 mg/kg
SKM-1 xenograft; SKM-1, ≥30 mg kg^−1, 4-week observation after dosing
  animals maintaining tumor volumes ≤200 mm^3 while off drug: ≥ 60%

## CCc1c(C#N)c(SCc2ccc(N(C)S(C)(=O)=O)cc2)nc(N(C)CCNC)c1C#N [GSK3830052]
DNMT1 [12]
  IC50: 110 ± 20 nM

## O=C(O)C(Cc1c[nH]c2ccccc12)N1C(=O)c2ccccc2C1=O (stereo not drawn) [RG-108]
[13]
  IC50: 12 nM

## Nc1ncnc2c1ncn2[C@@H]1O[C@H](CSCC[C@H](N)C(=O)O)[C@@H](O)[C@H]1O [SAH, S-adenosyl-L-homocysteine, reference compound]
H1507Y mutant DNMT1
  reduction in inhibition of H1507Y mutant versus wild-type DNMT1: not observed

## Cc1cc(Nc2ccc(NC(=O)c3ccc(Nc4ccnc5ccccc45)cc3)cc2)nc(N)n1 [SGI-1027]
MV4–11 cells [3]; MV4–11, day 6
  cell growth: inhibited cell growth
DNMT1 [14]
  activity against DNMT1: low μM activity
DNMT3A
  activity against DNMT3A: low μM activity

B1: 12-bp hemi-methylated DNA with zebularine (dsDNA)
DNA 1: GAGGCCGCCTGC
DNA 2: GCAGGCGGCCTC
modifications: strand 1 C6 = 5-methylcytosine (M); strand 2 C6 = zebularine (Z, in place of target cytidine)
DNMT1 (729-1600)
  binding result: binds
